Experimental data pooled from the literature.
Lines come from different studies, so protocols differ.
Target: Calcium/calmodulin-dependent protein kinase kinase 2 (CAMKK2, Homo sapiens, UniProt Q96RR4)

| Structure (SMILES) | observed | action | technique | concentration | endpoint | value |
| --- | --- | --- | --- | --- | --- | --- |
| C1=C/COCc2cc(ccc2OCCN2CCCC2)Nc2nccc(n2)-c2cccc(c2)COC/1 | binding | – | – | 0.1 µM | remaining binding | 68% |
| C=CC(=O)N1CCC([C@@H]2CCNc3c(C(N)=O)c(-c4ccc(Oc5ccccc5)cc4)nn32)CC1 | enzyme activity | inhibitor | – | 1 µM | inhibition | 12% |
| COc1ccc2[nH]c3c4[nH]c5ccc(OC)cc5c4c4c(c3c2c1)C(=O)NC4=O | binding | – | – | 1 µM | remaining binding | 74% |
| C=CC(=O)N1CCC[C@@H](n2nc(-c3ccc(Oc4ccccc4)cc3)c3c(N)ncnc32)C1 | enzyme activity | inhibitor | – | 1 µM | inhibition | 4% |
| CCCCC(=O)Nc1ccc(-c2ccc3ncn(CCC)c(=O)c3c2)cn1 | binding | – | competition with immobilised ligand | 0.5 µM | remaining binding | 100% |
| Cc1cc(O)c(-c2ccc([C@@H](C)CN(C)C)cc2)c2c1[nH]c(=O)c1sccc12 | enzyme activity | inhibitor | – | 0.1 µM | inhibition | 6.79% |
| Cc1ccc(NC(=O)c2ccnc(C(F)(F)F)c2)cc1-c1cc(OCCO)nc(N2CCOCC2)c1 | binding | – | – | 1 µM | remaining binding | 98% |
| C#Cc1cc(-c2cc(Nc3nc(N[C@@H](C)c4ccc(F)cn4)ncc3Cl)n[nH]2)ccc1C=O | enzyme activity | inhibitor | – | 0.2 µM | inhibition | 57.9% |
